Data as given in publication PMC6361726 (Bioorganic & medicinal chemistry, 2018).

Legend:
HK853 [1] = assay: Fluorescence polarization; assay type: binding, Thermotoga maritima
S. aureus = assay: Biofilm formation, crystal violet staining assay; assay type: cell-based, Staphylococcus aureus; settings: compared to a DMSO control, one replicate
HK853 [2] = assay: ATP[γ-33P] enzymatic activity inhibition assay; assay type: biochemical, Thermotoga maritima; settings: at non-aggregating concentrations
Method in brief: (§1)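 Secondary assay run in a coupled competition-aggregation format on two histidine kinases: HK853 from Thermotoga maritima and VicK from Streptococcus pneumoniae. Enzymatic activity is followed using ATP[γ-33P], and the degree of inhibition by the test compound is measured.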

Pseudomonas aeruginosa = assay: Cell viability by optical density and resazurin indicator dye; assay type: cell-based; settings: compared to a DMSO control, one replicate
protein kinase D = settings: cited from earlier work
[3] = test system: Methicillin-sensitive Staphylococcus aureus; assay: Cell viability by optical density and resazurin indicator dye; assay type: cell-based; settings: compared to a DMSO control, one replicate
VicK = VicK (Streptococcus pneumoniae, UniProt Q8DPL8); assay: ATP[γ-33P] enzymatic activity inhibition assay; assay type: biochemical; settings: at non-aggregating concentrations
Method in brief: as §1

p38 MAP kinase = settings: read-out: inhibition of p38 MAP kinase; quantity type not given; cited from earlier work
P. aeruginosa = assay: Biofilm formation, crystal violet staining assay; assay type: cell-based, Pseudomonas aeruginosa; settings: compared to a DMSO control, one replicate

VicK, sequence (Q8DPL8 whole entry): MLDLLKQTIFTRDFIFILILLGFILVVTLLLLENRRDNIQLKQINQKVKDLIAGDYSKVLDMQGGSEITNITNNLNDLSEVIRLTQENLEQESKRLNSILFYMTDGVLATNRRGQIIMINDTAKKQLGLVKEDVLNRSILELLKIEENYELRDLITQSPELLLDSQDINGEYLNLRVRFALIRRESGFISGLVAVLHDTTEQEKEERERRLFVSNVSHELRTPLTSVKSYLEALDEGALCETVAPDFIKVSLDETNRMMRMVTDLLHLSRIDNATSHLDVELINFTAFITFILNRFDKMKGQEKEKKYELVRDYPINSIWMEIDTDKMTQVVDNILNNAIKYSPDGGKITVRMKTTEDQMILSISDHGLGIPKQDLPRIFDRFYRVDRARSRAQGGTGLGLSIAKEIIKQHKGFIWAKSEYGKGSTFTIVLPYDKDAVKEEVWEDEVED

| Compound | activity in the HTS (FP screen) for HK inhibition (HK853 [1]; related library compounds that were not leads) | effect on biofilm production (S. aureus) | inhibition of HK activity (HK853 [2]) | displacement of ADP-BODIPY from the HK ATP-binding domain (HK853 [1]) | effect on cell viability (Pseudomonas aeruginosa) | inhibition of protein kinase D (protein kinase D) | effect on cell viability [3] | inhibition of VicK activity (VicK) | IC50 (p38 MAP kinase) [nM] | effect on biofilm production (P. aeruginosa) |
| --- | --- | --- | --- | --- | --- | --- | --- | --- | --- | --- |
| Fc1ccc(-c2c(-c3ccncc3)[nH]c3cccnc23)cc1 [RO1153853–000] | inactive | – | – | – | – | – | – | – | – | – |
| Fc1ccc(-c2c(-c3ccncc3)[nH]c3nccnc23)cc1 [compound 32] | – | little effect | inhibit | displace ADP-BODIPY | did not cause a significant decrease in cell viability | potent inhibitor | did not cause a significant decrease in cell viability | inhibit | 53 | little effect |
